Measurements: publication PMC8190911 (ACS Omega, 2021)

Assays:
[1] = rat; cited from earlier work
[2] = target: urease from Canavalin ensiformis (jack bean) (Canavalia ensiformis, UniProt P07374); assay: Inhibition of urease activity; format: biochemical
[3] = system: rat splenic lymphocytes; assay: Splenic lymphocyte proliferation with Con-A and HU; format: cell-based; conditions: HU 50 μM, rutin or gallic acid 10 μM, Con-A 5 μg/mL, 48 h, MTT
Method in brief: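 Spleens were taken aseptically from control rats into incomplete RPMI and minced through a strainer. Erythrocytes were lysed with 155 mM NH4Cl, 12 mM NaHCO3 and 0.1 mM EDTA, and the cells were washed and resuspended in complete RPMI. Cells were seeded at 2.5 × 10^4 per well, pretreated with test compound plus HU for 1 h at 37 °C, then stimulated with Con-A for 48 h. MTT (2.5 mg/mL, 20 μL) was added for 4 h and absorbance read at 570 nm. Groups were compared by Student's t-test.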

[4] = target: T1, horseradish peroxidase (HRP) (Armoracia rusticana, UniProt P00433); assay: Inhibition of HRP activity; format: biochemical
T1 sequence (P00433 31-338 limits assumed): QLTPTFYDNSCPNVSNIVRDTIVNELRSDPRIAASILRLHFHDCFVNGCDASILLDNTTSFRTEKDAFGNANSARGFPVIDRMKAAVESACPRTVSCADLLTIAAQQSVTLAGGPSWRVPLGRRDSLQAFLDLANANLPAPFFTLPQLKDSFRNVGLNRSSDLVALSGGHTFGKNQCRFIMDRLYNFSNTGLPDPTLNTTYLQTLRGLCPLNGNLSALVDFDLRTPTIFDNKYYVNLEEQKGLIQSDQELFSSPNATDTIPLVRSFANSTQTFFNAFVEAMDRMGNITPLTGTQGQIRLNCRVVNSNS
Method in brief: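 HRP (10 μL) combined with test compound (10 μL, 250–1000 μM) and 100 μL TMB. Reaction started with 0.03% (v/v) H2O2. The blue oxidised TMB product was read at 655 nm and % inhibition calculated against uninhibited activity. Sodium azide at 1000 μM served as reference inhibitor. Performed in triplicate.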

[5] = system: OATP1B3; conditions: read-out: IC50, inhibition of OATP1B3-mediated transport of CCK-8; ref Li et al.; cited from earlier work
[6] = system: CYP2E1; conditions: cited from earlier work
[7] = system: red blood cells; assay: Hemolysis assay on rat RBCs; format: cell-based; conditions: up to 1 mg/mL, 30 min at 37 °C
Method in brief: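 Blood from control rats drawn into aqueous EDTA and spun at 8000 rpm for 10 min. RBCs washed three times in PBS (pH 7.4) and diluted 1:10. Diluted cells (100 μL) mixed with 900 μL PBS containing test compound at 0.1 to 1 mg/mL. Blank PBS served as negative control and 1% Triton X-100 as positive control. Incubated 30 min at 37 °C with shaking, spun at 4 °C, supernatant absorbance read at 540 nm. % hemolysis scaled between the PBS and Triton absorbances.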

[8] = at the concentration range of 250–1000 μM

Sequence of urease from Canavalin ensiformis (jack bean) (P07374 whole entry, looked up): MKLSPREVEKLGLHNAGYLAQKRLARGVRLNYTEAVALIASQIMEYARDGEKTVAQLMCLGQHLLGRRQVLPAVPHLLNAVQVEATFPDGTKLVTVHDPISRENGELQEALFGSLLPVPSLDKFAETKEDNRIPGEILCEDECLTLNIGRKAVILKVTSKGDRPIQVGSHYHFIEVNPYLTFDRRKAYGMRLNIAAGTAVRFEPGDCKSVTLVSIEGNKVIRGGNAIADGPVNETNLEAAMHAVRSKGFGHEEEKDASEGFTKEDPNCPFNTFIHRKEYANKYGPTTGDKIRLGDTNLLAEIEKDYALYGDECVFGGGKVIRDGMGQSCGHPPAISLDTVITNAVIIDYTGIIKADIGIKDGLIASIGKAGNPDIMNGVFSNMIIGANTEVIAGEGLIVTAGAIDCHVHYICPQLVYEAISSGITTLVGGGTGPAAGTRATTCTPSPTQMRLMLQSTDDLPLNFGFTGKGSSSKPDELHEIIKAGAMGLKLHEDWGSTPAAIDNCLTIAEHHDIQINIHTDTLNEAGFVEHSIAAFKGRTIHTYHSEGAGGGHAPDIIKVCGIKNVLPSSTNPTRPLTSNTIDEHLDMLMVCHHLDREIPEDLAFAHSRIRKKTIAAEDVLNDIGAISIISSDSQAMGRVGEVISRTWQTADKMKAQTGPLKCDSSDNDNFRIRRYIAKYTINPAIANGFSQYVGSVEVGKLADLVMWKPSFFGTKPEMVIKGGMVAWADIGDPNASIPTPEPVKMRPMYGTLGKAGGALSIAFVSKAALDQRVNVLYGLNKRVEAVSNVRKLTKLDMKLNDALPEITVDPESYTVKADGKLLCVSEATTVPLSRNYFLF

Structure (SMILES) | effect on oral exposure of rosuvastatin [1] | IC50 [2] [µM] | effect on proliferation of lymphocytes [3] | inhibition of HRP [4, 8] | IC50 [5] [µM] | inhibition of HRP ([4]; at a concentration of 1000 μM) [%] | effect on expression of CYP2E1 [6] | RBCs lysis (% Hb released relative to positive and negative controls) [7] [%]
O=C(O)c1cc(O)c(O)c(O)c1 [gallic acid] | augmented the oral exposure of rosuvastatin | 635 | significantly elevated the proliferation of lymphocytes | 53–70% | 1.6 |  |  | 
NC(=O)NO [HU, Hydroxyurea, reference compound] |  |  | decreased |  |  |  |  | 
[N-]=[N+]=[N-].[Na+] [sodium azide, reference compound] |  |  |  |  |  | 97 |  | 
C[C@@H]1O[C@@H](OC[C@H]2O[C@@H](Oc3c(-c4ccc(O)c(O)c4)oc4cc(O)cc(O)c4c3=O)[C@H](O)[C@@H](O)[C@@H]2O)[C@H](O)[C@H](O)[C@H]1O [rutin, Rutin] |  | 780 | no considerable influence | 40–64% |  |  | enhanced its expression | ≤ 5
